Experiments:
Rattus norvegicus [1] = test: Antiinflammatory activity in po dosed rat assessed as inhibition of carrageenan-induced paw edema compound administered 1 hr prior challenge measured 3 hrs post challenge; assay type: functional
Procedure, shortened: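 Rats of 180-220 g received oral doses in a series, in 1% tragacanth vehicle, 1 h before intraplantar injection of 0.05 mL of 1% carrageenan. Paw edema was measured at 3 h. ED50 (mg/kg) was derived graphically from the dose-inhibition curve, with 95% confidence limits by Finney's method for some compounds. Amines were tested as hydrochlorides.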

Rattus norvegicus [2] = test: Antiinflammatory activity in rat assessed as inhibition of carrageenan-induced paw edema at 50 mg/kg, po administered 1 hr prior challenge measured 3 hrs post challenge; assay type: functional
Procedure, shortened: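 Rats of 180-220 g, four per group, were given 50 mg/kg orally in 1% tragacanth vehicle 1 h before intraplantar injection of 0.05 mL of 1% carrageenan. Hind-paw edema was measured 3 h after injection and reported as percent inhibition (Winter method).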

[3] = Toxicity in ip dosed mouse; assay type: organism-based; conditions: in vivo
Procedure, shortened: (§1)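 Mice; LD50 derived by Horn's method. Amine compounds were tested as hydrochloride salts, with one exception given as the free base.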

Canis familiaris [4] = species: Canis familiaris; test: Toxicity in dog assessed as effects on gastrointestinal mucosa; assay type: organism-based, Canis lupus familiaris, Intestinal mucosa; conditions: in vivo
Mus musculus [5] = test: Neurotoxicity in po dosed mouse; assay type: toxicity, organism-based; conditions: in vivo
Procedure, shortened: (§2)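 Mice were assessed by a modified Irwin observational method.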

[6] = Toxicity in po dosed mouse; assay type: organism-based; conditions: in vivo; procedure, shortened: as §1
Mus musculus [7] = test: Neurotoxicity in ip dosed mouse; assay type: toxicity, organism-based; conditions: in vivo; procedure, shortened: as §2
Rattus norvegicus [8] = species: Rattus norvegicus; test: Toxicity in rat assessed as effects on gastrointestinal mucosa; assay type: organism-based, Intestinal mucosa; conditions: in vivo
Canis familiaris [9] = species: Canis familiaris; test: Toxicity in dog assessed as effect on emptying rate of stomach; assay type: organism-based, Canis lupus familiaris; conditions: in vivo
Rattus norvegicus [10] = species: Rattus norvegicus; test: Toxicity in rat assessed as effect on emptying rate of stomach; assay type: organism-based; conditions: in vivo

Structure (SMILES)	ED50 (Rattus norvegicus [1]) [mg/kg]	inhibition in vivo at 50 mg/kg (Rattus norvegicus [2]) [%]	further results
C/C(=N\OCC(=O)O)c1ccc(Cl)cc1	28		
C/C(=N\OCC(=O)O)c1ccccc1C(=O)O		< 20	
C/C(=N\OCC(=O)O)c1ccccc1		< 20	
C/C(=N\OCC(=O)O)c1ccccc1Cl		< 20	
C/C(=N\OCC(=O)O)c1ccccc1O		< 20	
C/C(=N\OCC(=O)O)c1cccc(Cl)c1		20	
C/C(=N\OCC(=O)O)c1ccc(F)cc1	85		
C/C(=N\OCC(=O)O)c1ccc(Br)cc1	27		
C/C(=N\OCC(=O)O)c1ccc(C)cc1		20	
C/C(=N\OCC(=O)O)c1ccc(C(C)(C)C)cc1		< 20	
C/C(=N\OCC(=O)O)c1ccc(CC2CCCCC2)cc1		< 20	
C/C(=N\OCC(=O)O)c1ccc(C2CC2)cc1		< 20	
C/C(=N\OCC(=O)O)c1ccc(C(F)(F)F)cc1	120		
C/C(=N\OCC(=O)O)c1ccc(C#N)cc1		< 20	
C/C(=N\OCC(=O)O)c1ccc(O)cc1		< 20	
COc1ccc(/C(C)=N/OCC(=O)O)cc1		< 20	
CSc1ccc(/C(C)=N/OCC(=O)O)cc1		< 20	
C/C(=N\OCC(=O)O)c1ccc(S(C)(=O)=O)cc1		20	
C/C(=N\OCC(=O)O)c1ccc(N)cc1		20	
CC(=O)Nc1ccc(/C(C)=N/OCC(=O)O)cc1		< 20	
C/C(=N\OCC(=O)O)c1ccc(N(C)C)cc1		< 20	
C/C(=N\OCC(=O)O)c1ccc([N+](=O)[O-])cc1		< 20	
C/C(=N\OCC(=O)O)c1ccc(Cl)cc1Cl	120		

Structure (SMILES)	ED50 (Rattus norvegicus [1]) [mg/kg]	inhibition in vivo at 50 mg/kg (Rattus norvegicus [2]) [%]	further results
C/C(=N\OCC(=O)O)c1ccc(Cl)c(Cl)c1	65		
C/C(=N\OCC(=O)O)c1ccc(Cl)c(C)c1		20	
C/C(=N\OCC(=O)O)c1ccc(C2CCCCC2)c(Cl)c1		< 20	
C/C(=N\OCC(=O)O)c1ccc(F)c(N)c1		20	
O=C(O)CO/N=C/c1ccccc1Cl		< 20	
O=C(O)CO/N=C/c1ccc(Cl)cc1	45		
O=C(O)CO/N=C/c1ccc(Br)cc1	46		
CN(C)c1ccc(/C=N/OCC(=O)O)cc1		< 20	
O=C(O)CO/N=C/c1ccc([N+](=O)[O-])cc1		< 20	
COC(=O)CO/N=C(\C)c1ccc(Cl)cc1	24		
COC(=O)CO/N=C(\C)c1ccc(Br)cc1	14		
C/C(=N\OCC(=O)OCCN(C)C)c1ccc(F)cc1		20	
C/C(=N\OCC(=O)OCCN(C)C)c1ccc(Br)cc1	47		
C/C(=N\OCC(=O)OCCN(C)C)c1ccc(Cl)c(Cl)c1	80		
C/C(=N\OCC(N)=O)c1ccccc1		< 20	
C/C(=N\OCC(N)=O)c1ccc(F)cc1		20	
C/C(=N\OCC(N)=O)c1ccc(Cl)cc1	24		
C/C(=N\OCC(N)=O)c1ccc(Br)cc1	62		
C/C(=N\OCC(N)=O)c1ccc(Cl)c(Cl)c1	55		
CC/C(=N\OCC(=O)O)c1ccc(Cl)cc1		< 20	
CCCCC/C(=N\OCC(=O)O)c1ccc(Cl)cc1		< 20	
CC(C)=NOCC(=O)O		20	
O=C(O)CO/N=C/c1cccc2ccccc12		< 20	

Structure (SMILES)	ED50 (Rattus norvegicus [1]) [mg/kg]	inhibition in vivo at 50 mg/kg (Rattus norvegicus [2]) [%]	further results
C/C(=N\OCC(=O)O)c1cccc2ccccc12		20	
C/C(=N\OCC(=O)O)c1ccc(Cl)s1	34		
C/C(=N\OCC(=O)O)c1c[nH]c2ccccc12		< 20	
O=C(O)CON=C1CCCCC1		< 20	
O=C(O)CO/N=C1\CCc2cc(Cl)ccc21		< 20	
OCCO/N=C/c1ccc(Cl)cc1	90		
OCCO/N=C\c1ccc(Cl)cc1		< 20	
O=C(O)CO/N=C\c1ccc(Cl)s1		< 20	
C/C(=N\OCCO)c1ccc(Cl)s1	60		
C/C(=N/OCCO)c1ccc(Cl)s1		< 20	
C/C(=N/OCC(=O)O)c1ccc(Cl)s1		< 20	
C/C(=C\CC(=O)O)c1ccc(Cl)cc1	70		
C/C(=C\CCC(=O)O)c1ccc(Cl)cc1		< 20	
O=C(O)C#Cc1ccc(Cl)cc1		< 20	
O=C(O)CN/N=C/c1ccc(Cl)cc1	25		
C/C(=N\NCC(=O)O)c1ccc(Cl)cc1	22		
C/C(=N\NCC(=O)O)c1ccc(C2CCCCC2)c(Cl)c1		< 20	
C/C(=N\OCCC(=O)O)c1ccc(Cl)cc1	80		
C/C(=N\OCCCC(=O)O)c1ccc(Cl)cc1	58		
C/C(=N\OCCCCCC(=O)O)c1ccc(Cl)cc1	92		
C/C(=N\OC(C)C(=O)O)c1ccc(Cl)cc1 (configuration not stated)	55		
C/C(=N\OC(C)(C)C(=O)O)c1ccc(Cl)cc1	42		
CCOC(=O)CO/N=C(\C)c1ccc(Cl)cc1	32		

Structure (SMILES)	ED50 (Rattus norvegicus [1]) [mg/kg]	inhibition in vivo at 50 mg/kg (Rattus norvegicus [2]) [%]	further results
CCCOC(=O)CO/N=C(\C)c1ccc(Cl)cc1	14		
C/C(=N\OCC(=O)OC(C)C)c1ccc(Cl)cc1	50		
CNCCOC(=O)CO/N=C(\C)c1ccc(Cl)cc1.Cl	26		
C/C(=N\OCC(=O)OCCNC1CCCCC1)c1ccc(Cl)cc1.Cl	26		
C/C(=N\OCC(=O)OCCN1CCOCC1)c1ccc(Cl)cc1.Cl	44		
C/C(=N\OCC(=O)OCCN1CCN(C)CC1)c1ccc(Cl)cc1.Cl	54		
C/C(=N\OCC(=O)OCC(C)(C)N(C)C)c1ccc(Cl)cc1.Cl	27		
C/C(=N\OCC(=O)OCCCCCCN(C)C)c1ccc(Cl)cc1	66		
CNC(=O)CO/N=C(\C)c1ccc(Cl)cc1	70		
C/C(=N\OCC(=O)N(C)C)c1ccc(Cl)cc1	120		
C/C(=N\OCCO)c1ccc(Cl)cc1	29		
CC(=O)OCCO/N=C(\C)c1ccc(Cl)cc1	43		
C/C(=N\OCCOC(=O)C(C)(C)C)c1ccc(Cl)cc1	38		
COC(=O)OCCO/N=C(\C)c1ccc(Cl)cc1	33		
C/C(=N\OCCCCO)c1ccc(Cl)cc1		< 20	
C/C(=N\OCC(C)O)c1ccc(Cl)cc1 (configuration not stated)		< 20	
C/C(=N\OCC(=O)OCCN(C)C)c1ccc(Cl)cc1 [CLOXIMATE]	34		LD50 [3]: > 320 mg/kg; Activity (Canis familiaris [4]): Non-toxic; ED50 (Mus musculus [5]): > 1000 mg/kg; LD50 [6]: > 1000 mg/kg; ED50 (Mus musculus [7]): > 320 mg/kg; Activity (Rattus norvegicus [8]): Non-toxic; Activity (Canis familiaris [9]): Non-toxic; Activity (Rattus norvegicus [10]): Non-toxic
CC(C)Cc1ccc(CC(=O)O)cc1 [IBUFENAC]	98		
CC(C)Cc1ccc(C(C)C(=O)O)cc1 (configuration not stated) [IBUPROFEN]	25		
CCCCC1C(=O)N(c2ccccc2)N(c2ccccc2)C1=O [PHENYLBUTAZONE]	34		
